SIAE inh: blocks human sialic acid acetylesterase | Q9HAT2 | SIAE FP-Rh probe binding, fluorescence polarization | inhibition, % at 9.66 µM | hit rate 0.69% among 370,000 | AID 1053197;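 active = inhibition above a cutoff: mean of compounds within the control limits plus 3 SD of those, cut at about 17% in these data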;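 note: 0% = plate median of compound wells and 100% = probe without SIAE protein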
PRMT1 inh: blocks human protein arginine methyltransferase 1. Q99873. recombinant PRMT1, activity-based probe fluorescence polarization. inhibition, % at 2.79 µM. hit rate 1.3% among 370,000. AID 652257;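 active = inhibition above about 21% made by adding two undisclosed values, limit read from the data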
mABHD4 FP: inhibits mouse alpha/beta hydrolase domain 4; Q8VD66; purified mABHD4, FP-Rh probe fluorescence polarization; inhibition, % at 8.92 µM; hit rate 0.54% among 370,000;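 active = inhibition exceeding the mean over every tested compound plus 3 SD, cut at about 30% in these data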;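 note: 0% = plate median of compound wells and 100% = S159A mutant with DMSO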
Target sequence (Q8VD66 whole entry, looked up, the tested form may be a part): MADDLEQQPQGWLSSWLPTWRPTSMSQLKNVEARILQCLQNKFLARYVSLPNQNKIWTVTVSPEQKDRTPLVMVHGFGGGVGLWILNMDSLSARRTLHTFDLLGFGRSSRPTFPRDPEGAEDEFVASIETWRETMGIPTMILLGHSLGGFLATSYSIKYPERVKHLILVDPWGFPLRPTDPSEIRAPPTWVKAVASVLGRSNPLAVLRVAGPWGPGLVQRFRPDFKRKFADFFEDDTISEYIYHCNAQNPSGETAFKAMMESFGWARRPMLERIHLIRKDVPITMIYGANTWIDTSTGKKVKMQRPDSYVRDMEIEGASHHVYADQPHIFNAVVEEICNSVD
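Assay system: wild-type mouse ABHD4 protein; compound: single nominal dose of 8.92 µM, 0.89% DMSO final; schedule: 45 min + 60 min at 25 °C; measured by: FP readout, ex 525 nm / em 598 nm; evaluation: % inhibition of FP-Rh probe binding versus controls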
TCR CD3 inh: blocks the human TCR-CD3 interaction | TAMRA-labeled TCR probe fluorescence, biochemical | inhibition, % at 9.4 µM | hit rate 0.37% among 360,000; in the data active = inhibition above about 19%;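 note: recombinant mutant TCR 2C K166C tagged with TAMRA read by polarization; 0% = receptor in buffer alone and 100% = receptor with positive control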
HTRA1 inh: inhibitors of human serine peptidase HTRA1; recombinant HTRA1, FP-rhodamine activity-based probe, fluorescence polarization; inhibition, % at 5.96 µM; hit rate 0.5% among 340,000; AID 504803; in the data active = inhibition above about 36%;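 note: 0% = enzyme with DMSO and 100% = wells lacking enzyme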
SIAE inh conf: human SIAE inhibition, confirmation | shares compounds with SIAE inh | SIAE FP-Rh activity-based probe, fluorescence polarization | inhibition, % at 9.66 µM | hit rate 13% among 2,300 | AID 1117263;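 active = mean inhibition of the replicates above the hit cutoff set in the primary screen, cut at about 17% in these data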;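 note: 0% = SIAE with DMSO and probe and 100% = probe without SIAE; inhibitors lower polarization as more probe stays unbound to SIAE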
The depositor's hits bear a star; . = no result given. Hits are enriched below; roughly 2.6% of the tested compounds scored in any of these assays.

SMILES	SIAE inh	PRMT1 inh	mABHD4 FP	TCR CD3 inh	HTRA1 inh	SIAE inh conf
O=C1Nc2ccccc2/C1=C\C(=O)c1ccccc1	-5	13	7	0	-7	.
COc1ccccc1NCCC(=O)OCC(=O)NCc1ccco1	27*	2	-5	5	5	4
Cc1cc(C(=O)c2ccccc2)cc(C)c1O	-2	-2	-3	0	35	.
CC(CCc1ccccc1)NC(=O)CSc1cccc[n+]1[O-] (stereo unspecified)	19*	-4	3	9	-1	0
Cc1cccc(C(=O)NCC(=O)NCC(c2ccco2)N2CCCCC2)c1 (stereo unspecified)	18*	-3	0	-2	-8	1
Cc1ccc(Cl)cc1N1CCN(S(=O)(=O)c2ccc3c(c2)NC(=O)C(C)C(=O)N3)CC1 (stereo unspecified)	-11	-1	-6	7	4	.
Cc1cc(C)n2nc(SCc3nnc(-c4ccccc4Br)o3)nc2n1	22*	-1	1	4	2	1
CCc1nnc(NC(=O)CCc2c[nH]c3ccccc23)s1	18*	1	1	-1	-1	5
COc1ccc(NC(=O)C/C(C)=N/NC(=O)c2cnccn2)cc1	2	0	4	2	4	.
Nc1nonc1N/N=C/c1c(O)ccc2ccccc12	18*	1	22	16	17	-22
CCOC(=O)C1=C(c2ccccc2)NC(N)=NC1c1ccc(OCc2ccc(Cl)cc2)c(OC)c1 (stereo unspecified)	18*	-7	9	1	-13	17*
O=C(N[C@H](CO)Cc1ccccc1)[C@H]1O[C@@H](n2ccc(=O)[nH]c2=O)[C@H](O)[C@@H]1O	48*	3	1	-10	.	44*
COc1ccc(O)c(/C=N/Nc2nc(C)cc(-c3ccccc3)n2)c1	22*	-2	7	-2	6	6
COc1cc(/C=N/Nc2nc(-c3ccc(S(=O)(=O)N(C)C)cc3)cs2)ccc1O	17*	0	12	-10	8	8
Cc1[nH]c2ccc(F)cc2c1CCN1C(=O)OC(C)(C)C1(C)O (stereo unspecified)	26*	0	-3	-7	9	3
COc1ccc(C)cc1N(CC(=O)N1CCCC1)S(C)(=O)=O	18*	2	2	-2	2	-1
COc1ccc(Nc2nc(-c3cccc(OC)c3O)nc3ccccc23)cc1	18*	-3	20	-3	15	-29
CCN(CC)CCn1c(NS(=O)(=O)c2ccc(Cl)cc2)nc2ccccc21	1	5	-6	-7	0	.
COc1cc(CNc2ccc3[nH]c(=O)[nH]c3c2)ccc1OCc1ccc(F)cc1	22*	12	17	-3	7	-1
O=C(CCCN1C(=O)/C(=C/c2cccs2)SC1=S)NNC(=O)c1ccncc1	-12	0	6	8	2	.
Cc1ncnc(N)c1CCCNc1ccccc1	4	2	0	3	4	.
CCOc1ccc(S(=O)(=O)NCCC(=O)OCN2C(=O)c3ccccc3C2=O)cc1	18*	-1	5	-4	6	2
OCCNc1c2ccccc2nc2c(F)c(F)c(F)c(F)c12	0	1	7	8	0	.
COCCCOc1ccnc(CS(=O)c2nc3ccccc3[nH]2)c1C (stereo unspecified)	8	11	2	3	7	.
CCN(CC(=O)N1CCOCC1)S(=O)(=O)c1ccccc1	2	-1	5	4	4	.
SMILES	SIAE inh	PRMT1 inh	mABHD4 FP	TCR CD3 inh	HTRA1 inh	SIAE inh conf
Cc1ccccc1-n1c(SCc2c(C)noc2C)nnc1-c1ccncc1	9	-3	-3	0	4	.
CN(c1ccccc1)S(=O)(=O)c1cccc(NC(=O)CSc2ncn[nH]2)c1	18*	4	-7	-4	-9	0
CC(=O)Nc1c2c(nn1-c1cccc(Cl)c1)CS(=O)(=O)C2	18*	-2	3	2	-1	-5
CN(C)C(=O)c1cnc(Cc2c[nH]c3ccccc23)c(I)c1	18*	2	6	-4	.	-5
CCc1cc(=O)oc2cc(C)cc(OCC(=O)NCCCN3CCOCC3)c12	-2	0	-5	6	-5	.
CC(C)(C)Nc1nc(N2CCCC2)nc(N2CCCC2)n1	-4	-1	2	0	-2	.
COCc1[nH]nc2c1C(c1ccc(F)cc1)N(c1ccc(OC)cc1)C2=O (stereo unspecified)	0	-6	4	3	.	.
O=CN1CCC(=O)N(Cc2ccccc2)c2ccccc21	2	0	0	6	4	.
O=C(CCCC(=O)c1ccccc1)Nc1ccc(O)cc1	5	3	3	1	6	.
COCc1cc(=O)[nH]c2cc(NC(=O)C(C)(C)CCl)c(C)cc12	97*	-1	1	-2	1	0
COc1cccc(NC(=O)CN(C)C(=O)C2=COCCO2)c1	18*	-1	0	-9	-5	4
CC(C(=O)Nc1c2c(cc3c1CCC3)CCC2)N1CCCC1 (stereo unspecified)	20*	-4	-3	1	2	-7
CCN(c1ccccc1)S(=O)(=O)c1ccc(C(=O)N(CCCN(C)C)c2nc3cc4c(cc3s2)OCO4)cc1	13	1	7	1	-11	.
Nc1[nH]c(C(=O)c2ccc(Br)cc2)c(-c2ccc(Cl)cc2Cl)c1C(=O)NCCc1c[nH]c2ccccc12	13	-1	16	-11	.	.
O=C1C(=O)N(Cc2cccnc2)C(c2cccc(Br)c2)/C1=C(/O)c1ccc2c(c1)OCO2 (stereo unspecified)	9	1	4	6	3	.
COc1ccc(-n2c(Cc3cccn3C)nnc2SCC(=O)N2CCCC2)cc1	18*	1	0	-12	-10	1
CC1CC(C)(C)NC2(CCCC2)N1 (stereo unspecified)	3	5	-3	-1	4	.
O=C(NN=Cc1ccc(N2CCOCC2)s1)c1ccc([N+](=O)[O-])cc1	24*	2	13	2	25	1
C=CCOc1ccc(CN(C)C(=O)c2ccc(CNS(=O)(=O)c3ccc(C)c(C)c3)cc2)cc1	-10	9	-16	0	-33	.
O=C(CSc1ccc(-c2cccnc2)nn1)N1CCCCCC1	27*	0	-3	10	2	1
C/C(=N\NC(=S)NC(C)C)c1cccc([N+](=O)[O-])c1	20*	-1	1	7	6	-1
O=S1(=O)CCOCC(CO)N1Cc1cccc(Br)c1 (stereo unspecified)	0	8	-3	.	.	.
O=C(CC1=NC2(CCCC2)Cc2ccccc21)N1CCOCC1	11	18	-5	1	-2	.
COc1cccc(/C=N/NC(=O)C[n+]2ccccc2)c1O	0	-2	-6	-3	-3	.
